Results published in ChEMBL document CHEMBL5712906, “Discovery of a novel long noncoding RNA overlapping the LCK gene that regulates prostate cancer cell growth” (2019).
Calls of active or inactive are those of the source. The calls are words filed in the database; no cut-off is given here.

What was measured:
[1] = target: Histone acetyltransferase p300 (Homo sapiens) (UniProt Q09472); assay: Inhibition of p300 in human LNCaP cells assessed as effect on HULLK expression at 0.3 uM measured after 24 hrs by qpCR analysis; assay type: cell-based
In short: (§1)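 Cells seeded 48 h in their usual growth medium, then given 1 nM R1881 with or without 0.3 μM inhibitor. RNA harvested 24 h after treatment; transcripts quantified by qPCR. HULLK measured with two independent LCK primer pairs (exon 13 or 3′UTR). PSA and TMPRSS2 transcripts serve as checks that p300 inhibition worked. n = 3.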

[2] = target: Histone acetyltransferase p300 (Homo sapiens) (UniProt Q09472); assay: Inhibition of p300 in human LNCaP C4-2 cells assessed as reduction in R1881-induced increase in PSA expression at 0.3 uM measured after 24 hrs by qPCR analysis; assay type: cell-based; in short: as §1
[3] = target: Histone acetyltransferase p300 (Homo sapiens) (UniProt Q09472); assay: Inhibition of p300 in human LNCaP cells assessed as reduction in R1881-induced increase in HULLK expression at 0.3 uM measured after 24 hrs by qPCR analysis; assay type: cell-based; in short: as §1
[4] = target: Histone acetyltransferase p300 (Homo sapiens) (UniProt Q09472); assay: Inhibition of p300 in human LNCaP cells assessed as reduction in R1881-induced increase in PSA expression at 0.3 uM measured after 24 hrs by qPCR analysis; assay type: cell-based; in short: as §1
[5] = target: Histone acetyltransferase p300 (Homo sapiens) (UniProt Q09472); assay: Inhibition of p300 in human LNCaP C4-2 cells assessed as reduction in R1881-induced increase in TMPRSS2 expression at 0.3 uM measured after 24 hrs by qPCR analysis; assay type: cell-based; in short: as §1
[6] = target: Histone acetyltransferase p300 (Homo sapiens) (UniProt Q09472); assay: Inhibition of p300 in human LNCaP C4-2 cells assessed as reduction in R1881-induced increase in HULLK expression at 0.3 uM measured after 24 hrs by qPCR analysis; assay type: cell-based; in short: as §1
[7] = target: Histone acetyltransferase p300 (Homo sapiens) (UniProt Q09472); assay: Inhibition of p300 in human LNCaP C4-2 cells assessed as effect on HULLK expression at 0.3 uM measured after 24 hrs by qpCR analysis; assay type: cell-based; in short: as §1
[8] = target: Histone acetyltransferase p300 (Homo sapiens) (UniProt Q09472); assay: Inhibition of p300 in human LNCaP cells assessed as reduction in R1881-induced increase in TMPRSS2 expression at 0.3 uM measured after 24 hrs by qPCR analysis; assay type: cell-based; in short: as §1
LNCaP = assay: Reduction in R1881-induced increase in LCK 3'-UTR expression in human LNCaP cells at 10 uM measured after 24 hrs by qPCR analysis; assay type: functional, cell-based
In short: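 Cells seeded for 48 h, then exposed to 1 nM R1881 with or without 10 μM enzalutamide. RNA harvested 24 h after treatment. LCK transcript measured by qPCR with primers in the 3′UTR. n = 3.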

Sequence of Histone acetyltransferase p300 (Homo sapiens) (Q09472 whole entry): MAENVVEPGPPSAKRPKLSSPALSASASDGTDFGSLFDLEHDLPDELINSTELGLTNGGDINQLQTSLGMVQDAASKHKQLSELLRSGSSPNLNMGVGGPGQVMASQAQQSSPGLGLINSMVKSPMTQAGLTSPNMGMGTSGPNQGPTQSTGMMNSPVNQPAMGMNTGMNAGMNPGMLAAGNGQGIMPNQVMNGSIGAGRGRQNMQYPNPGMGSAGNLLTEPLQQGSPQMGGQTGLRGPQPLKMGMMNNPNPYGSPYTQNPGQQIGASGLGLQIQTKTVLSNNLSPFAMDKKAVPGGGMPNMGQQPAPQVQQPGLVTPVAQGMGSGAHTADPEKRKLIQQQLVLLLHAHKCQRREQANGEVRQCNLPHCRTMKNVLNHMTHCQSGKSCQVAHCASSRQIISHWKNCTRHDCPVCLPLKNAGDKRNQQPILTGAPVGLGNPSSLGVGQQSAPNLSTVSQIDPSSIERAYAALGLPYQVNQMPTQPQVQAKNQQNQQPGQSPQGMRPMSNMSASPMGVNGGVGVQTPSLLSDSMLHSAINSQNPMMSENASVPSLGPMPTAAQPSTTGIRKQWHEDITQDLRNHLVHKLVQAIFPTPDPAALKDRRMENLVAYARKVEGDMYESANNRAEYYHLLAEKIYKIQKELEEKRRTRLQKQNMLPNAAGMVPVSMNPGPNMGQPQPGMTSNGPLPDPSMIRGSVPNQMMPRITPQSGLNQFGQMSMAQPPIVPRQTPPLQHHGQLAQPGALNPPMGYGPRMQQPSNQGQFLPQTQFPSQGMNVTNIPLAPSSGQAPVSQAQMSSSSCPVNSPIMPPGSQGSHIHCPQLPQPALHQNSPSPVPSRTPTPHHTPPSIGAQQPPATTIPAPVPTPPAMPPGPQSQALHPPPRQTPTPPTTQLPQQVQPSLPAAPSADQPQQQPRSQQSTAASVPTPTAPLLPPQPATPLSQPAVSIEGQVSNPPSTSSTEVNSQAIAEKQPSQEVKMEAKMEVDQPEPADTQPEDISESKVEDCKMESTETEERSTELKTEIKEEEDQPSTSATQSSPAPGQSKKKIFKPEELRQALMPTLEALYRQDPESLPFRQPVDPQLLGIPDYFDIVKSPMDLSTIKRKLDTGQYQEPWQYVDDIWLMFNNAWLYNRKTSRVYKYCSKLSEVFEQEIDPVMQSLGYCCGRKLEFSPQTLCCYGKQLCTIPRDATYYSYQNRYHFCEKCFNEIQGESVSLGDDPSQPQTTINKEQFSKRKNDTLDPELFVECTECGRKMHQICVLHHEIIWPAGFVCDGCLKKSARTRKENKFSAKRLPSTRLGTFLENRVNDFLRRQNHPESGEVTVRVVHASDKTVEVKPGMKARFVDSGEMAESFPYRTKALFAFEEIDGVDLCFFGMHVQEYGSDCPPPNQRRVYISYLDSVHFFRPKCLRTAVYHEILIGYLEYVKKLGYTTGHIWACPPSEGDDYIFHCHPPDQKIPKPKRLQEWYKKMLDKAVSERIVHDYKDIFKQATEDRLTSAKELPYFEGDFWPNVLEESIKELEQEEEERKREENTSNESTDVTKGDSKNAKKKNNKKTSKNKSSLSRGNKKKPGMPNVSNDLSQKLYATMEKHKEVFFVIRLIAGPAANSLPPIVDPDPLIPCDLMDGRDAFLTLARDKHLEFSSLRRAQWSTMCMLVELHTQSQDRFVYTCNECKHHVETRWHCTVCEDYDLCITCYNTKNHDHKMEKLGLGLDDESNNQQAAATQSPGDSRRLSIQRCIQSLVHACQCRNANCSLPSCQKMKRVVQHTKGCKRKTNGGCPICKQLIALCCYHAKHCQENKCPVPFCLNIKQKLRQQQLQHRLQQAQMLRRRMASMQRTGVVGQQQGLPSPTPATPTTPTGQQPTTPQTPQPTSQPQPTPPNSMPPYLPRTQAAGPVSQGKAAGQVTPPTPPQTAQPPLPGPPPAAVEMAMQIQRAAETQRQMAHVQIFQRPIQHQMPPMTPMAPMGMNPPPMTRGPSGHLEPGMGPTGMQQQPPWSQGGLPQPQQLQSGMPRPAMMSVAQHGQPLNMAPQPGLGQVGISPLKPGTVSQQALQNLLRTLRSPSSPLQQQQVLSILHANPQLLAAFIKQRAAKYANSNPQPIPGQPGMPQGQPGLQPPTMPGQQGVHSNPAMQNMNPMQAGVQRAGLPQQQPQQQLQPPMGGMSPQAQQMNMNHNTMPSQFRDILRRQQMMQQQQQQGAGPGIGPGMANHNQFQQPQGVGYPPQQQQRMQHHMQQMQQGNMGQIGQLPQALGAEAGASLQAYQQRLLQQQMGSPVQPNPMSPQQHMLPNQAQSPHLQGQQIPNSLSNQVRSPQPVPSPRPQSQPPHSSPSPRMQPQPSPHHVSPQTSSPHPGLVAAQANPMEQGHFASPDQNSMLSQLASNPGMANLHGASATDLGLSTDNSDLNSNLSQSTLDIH

inhibition [1] | inhibition [2] | inhibition [3] | inhibition [4] | inhibition [5] | inhibition [6] | inhibition [7] | inhibition [8] | Structure (SMILES) | Activity (LNCaP)
inactive | Active | Active | Active | Active | Active | inactive | Active | CNC(=O)Nc1ccc2c(c1)CC[C@@]21OC(=O)N(CC(=O)N(Cc2ccc(F)cc2)[C@@H](C)C(F)(F)F)C1=O | 
 |  |  |  |  |  |  |  | CNC(=O)c1ccc(N2C(=S)N(c3ccc(C#N)c(C(F)(F)F)c3)C(=O)C2(C)C)cc1F | Active
